ChEMBL document CHEMBL1944562, “Design, synthesis of some new (2-aminothiazol-4-yl)methylester derivatives as possible antimicrobial and antitubercular agents” (2012)
In brackets after ≈: the same amount, converted by molar mass.

Tests used:
Type in all cases: functional
Klebsiella pneumoniae [1] = assay: Antibacterial activity against Klebsiella pneumoniae after 16 to 18 hrs by […]
Staphylococcus aureus [2] = assay: Antibacterial activity against Staphylococcus aureus ATCC 25923 at […] after 3 to 4 days
Procedure, shortened: (§1)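 Agar well diffusion on seeded agar plates, 20 mL agar per dish, dried 1 h at 37 °C. Wells punched and loaded with test compound in DMSO at its MIC. DMSO-only control. Plates run in triplicate and kept 3-4 days at 37 °C. Inhibition zone diameter measured.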

Aspergillus fumigatus [3] = assay: Antifungal activity against Aspergillus fumigatus NCIM N0.902 after 3 to 4 days by serial plate dilution method
Escherichia coli [4] = assay: Antibacterial activity against Escherichia coli ATCC 25922 at MIC after 3 to 4 days; procedure, shortened: as §1
[5] = system: Mycobacterium tuberculosis; assay: Antitubercular activity against Mycobacterium tuberculosis H37Rv assessed as growth inhibition after 7 days by resazurin assay
Procedure, shortened: (§2)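 M. tuberculosis H37Rv ATCC 27294 grown in Middlebrook 7H9 broth with 10% OADC and adjusted to McFarland 2. Culture was diluted 1:4 into fresh medium. Compounds came from 2 mg/mL DMF stocks, screened first at 1, 10 and 100, then at 0.3125–5. DMF-only controls were included. After 7 days at 37 °C, 0.01% resazurin was added; a blue-to-pink change marked growth, and the MIC was read.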

[6] = system: Mycobacterium tuberculosis; assay: Antitubercular activity against Mycobacterium tuberculosis H37Rv after 7 days by resazurin assay; conditions: 168 h; procedure, shortened: as §2
Candida albicans [7] = assay: Antifungal activity against Candida albicans at MIC after 3 to 4 days
Procedure, shortened: (§3)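 Fungal suspension made by transferring a loopful of culture to 3 mL saline and seeding agar plates, 20 mL agar per dish, dried 1 h at 37 °C. Punched wells loaded with test compound in DMSO at its MIC. DMSO-only control. Triplicate plates held 3-4 days at 37 °C. Inhibition zone diameter measured.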

[8] = system: Mycolicibacterium smegmatis; assay: Antitubercular activity against Mycobacterium smegmatis ATCC 19420 after 7 days by resazurin assay; conditions: ATCC 19420, 168 h
Procedure, shortened: (§4)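 Middlebrook 7H9 broth with 10% OADC, culture adjusted to McFarland 2. 50 µL culture added to 150 µL fresh medium. Stocks at 2 mg/mL in DMF, tested first at 1, 10 and 100 µg/mL, then at 0.3125-5 µg/mL. DMF controls. After 7 days at 37 °C, 0.01% resazurin added. Blue-to-pink change read for MIC.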

Bacillus subtilis [9] = assay: Antibacterial activity against Bacillus subtilis after 16 to 18 hrs by […]
Aspergillus flavus [10] = assay: Antifungal activity against Aspergillus flavus NCIM N0.524 after 3 to 4 days by serial plate dilution method
Staphylococcus aureus [11] = assay: Antibacterial activity against Staphylococcus aureus ATCC 25923 after 16 to 18 hrs by serial plate dilution method
Talaromyces marneffei [12] = assay: Antifungal activity against Penicillium marneffei at MIC after 3 to 4 days; procedure, shortened: as §3
Pseudomonas aeruginosa [13] = assay: Antibacterial activity against Pseudomonas aeruginosa ATCC 27853 at MIC after 3 to 4 days; procedure, shortened: as §1
Aspergillus flavus [14] = assay: Antifungal activity against Aspergillus flavus NCIM N0.524 at MIC after 3 to 4 days; procedure, shortened: as §3
Pseudomonas aeruginosa [15] = assay: Antibacterial activity against Pseudomonas aeruginosa ATCC 27853 after 16 to 18 hrs by […]
Talaromyces marneffei [16] = assay: Antifungal activity against Penicillium marneffei after 3 to 4 days by serial plate dilution method
Bacillus subtilis [17] = assay: Antibacterial activity against Bacillus subtilis at MIC after 3 to 4 days; procedure, shortened: as §1
[18] = system: Trichophyton mentagrophytes; assay: Antifungal activity against Trichophyton mentagrophytes at MIC after 3 to 4 days; procedure, shortened: as §3
Candida albicans [19] = assay: Antifungal activity against Candida albicans after 3 to 4 days by serial plate dilution method
[20] = system: Trichophyton mentagrophytes; assay: Antifungal activity against Trichophyton mentagrophytes after 3 to 4 days by serial plate dilution method
Escherichia coli [21] = assay: Antibacterial activity against Escherichia coli ATCC 25922 after 16 to 18 hrs by […]
Aspergillus fumigatus [22] = assay: Antifungal activity against Aspergillus fumigatus NCIM N0.902 at MIC after 3 to 4 days; procedure, shortened: as §3
Klebsiella pneumoniae [23] = assay: Antibacterial activity against Klebsiella pneumoniae at MIC after 3 to 4 days; procedure, shortened: as §1
[24] = system: Mycolicibacterium fortuitum; assay: Antitubercular activity against Mycobacterium fortuitum ATCC 19542 after 7 days by resazurin assay; conditions: ATCC 19542, 168 h; procedure, shortened: as §4

SMILES	MIC (Klebsiella pneumoniae [1]) [µg/mL]	diameter of the inhibition zone (DIZ) (Staphylococcus aureus [2]) [mm]	MIC (Aspergillus fumigatus [3]) [µg/mL]	diameter of the inhibition zone (DIZ) (Escherichia coli [4]) [mm]	growth inhibition (GI) [5] [%]	MIC [6] [µg/mL]	diameter of the inhibition zone (DIZ) (Candida albicans [7]) [mm]	MIC [8] [µg/mL]	MIC (Bacillus subtilis [9]) [µg/mL]	MIC (Aspergillus flavus [10]) [µg/mL]	diameter of the inhibition zone (DIZ) (Talaromyces marneffei [12]) [mm]	diameter of the inhibition zone (DIZ) (Pseudomonas aeruginosa [13]) [mm]	diameter of the inhibition zone (DIZ) (Aspergillus flavus [14]) [mm]	MIC (Talaromyces marneffei [16]) [µg/mL]	diameter of the inhibition zone (DIZ) (Bacillus subtilis [17]) [mm]	diameter of the inhibition zone (DIZ) [18] [mm]	MIC (Candida albicans [19]) [µg/mL]	MIC [20] [µg/mL]	diameter of the inhibition zone (DIZ) (Aspergillus fumigatus [22]) [mm]	MIC [24] [µg/mL]	other results
Nc1nc(COC(=O)c2ccc([N+](=O)[O-])cc2)cs1	6.25 (≈ 22.4 µM)	<10	6.25 (≈ 22.4 µM)	11	90	1 (≈ 3.58 µM)	16	10 (≈ 35.8 µM)	12.5 (≈ 44.8 µM)	6.25 (≈ 22.4 µM)	16	10	16	6.25 (≈ 22.4 µM)	10	16	6.25 (≈ 22.4 µM)	6.25 (≈ 22.4 µM)	16	10 (≈ 35.8 µM)	MIC (Staphylococcus aureus [11]): 25 µg/mL (≈ 89.5 µM); MIC (Pseudomonas aeruginosa [15]): 12.5 µg/mL (≈ 44.8 µM); MIC (Escherichia coli [21]): 12.5 µg/mL (≈ 44.8 µM); diameter of the inhibition zone (DIZ) (Klebsiella pneumoniae [23]): 16 mm
Nc1nc(COC(=O)c2cc(F)cc(C(F)(F)F)c2)cs1	25 (≈ 78.1 µM)	11	6.25 (≈ 19.5 µM)	<10	90	1 (≈ 3.12 µM)	16	> 100	12.5 (≈ 39 µM)	6.25 (≈ 19.5 µM)	16	11	16	6.25 (≈ 19.5 µM)	11	16	6.25 (≈ 19.5 µM)	6.25 (≈ 19.5 µM)	16	10 (≈ 31.2 µM)	MIC (Staphylococcus aureus [11]): 12.5 µg/mL (≈ 39 µM); MIC (Pseudomonas aeruginosa [15]): 12.5 µg/mL (≈ 39 µM); MIC (Escherichia coli [21]): 25 µg/mL (≈ 78.1 µM); diameter of the inhibition zone (DIZ) (Klebsiella pneumoniae [23]): <10 mm
Nc1nc(COC(=O)Cc2cccc(C(F)(F)F)c2)cs1	12.5 (≈ 39.5 µM)	16	12.5 (≈ 39.5 µM)	16	95	0.625 (≈ 1.98 µM)	<10	10 (≈ 31.6 µM)	6.25 (≈ 19.8 µM)	12.5 (≈ 39.5 µM)	<10	16	11	25 (≈ 79 µM)	16	11	25 (≈ 79 µM)	12.5 (≈ 39.5 µM)	11	10 (≈ 31.6 µM)	MIC (Staphylococcus aureus [11]): 6.25 µg/mL (≈ 19.8 µM); MIC (Pseudomonas aeruginosa [15]): 6.25 µg/mL (≈ 19.8 µM); MIC (Escherichia coli [21]): 6.25 µg/mL (≈ 19.8 µM); diameter of the inhibition zone (DIZ) (Klebsiella pneumoniae [23]): 11 mm
Nc1nc(COC(=O)c2c(F)cc(F)cc2F)cs1	25 (≈ 86.7 µM)	<10	6.25 (≈ 21.7 µM)	16	<90	5 (≈ 17.3 µM)	16	10 (≈ 34.7 µM)	25 (≈ 86.7 µM)	6.25 (≈ 21.7 µM)	16	16	16	6.25 (≈ 21.7 µM)	<10	16	6.25 (≈ 21.7 µM)	6.25 (≈ 21.7 µM)	16	> 100	MIC (Staphylococcus aureus [11]): 25 µg/mL (≈ 86.7 µM); MIC (Pseudomonas aeruginosa [15]): 6.25 µg/mL (≈ 21.7 µM); MIC (Escherichia coli [21]): 6.25 µg/mL (≈ 21.7 µM); diameter of the inhibition zone (DIZ) (Klebsiella pneumoniae [23]): <10 mm
N#Cc1cccc(C(=O)OCc2csc(N)n2)n1	25 (≈ 96.1 µM)	<10	12.5 (≈ 48 µM)	11	<90	10 (≈ 38.4 µM)	<10	> 100	25 (≈ 96.1 µM)	6.25 (≈ 24 µM)	16	<10	16	6.25 (≈ 24 µM)	<10	11	25 (≈ 96.1 µM)	12.5 (≈ 48 µM)	11	> 100	MIC (Staphylococcus aureus [11]): 25 µg/mL (≈ 96.1 µM); MIC (Pseudomonas aeruginosa [15]): 25 µg/mL (≈ 96.1 µM); MIC (Escherichia coli [21]): 12.5 µg/mL (≈ 48 µM); diameter of the inhibition zone (DIZ) (Klebsiella pneumoniae [23]): <10 mm
N#Cc1ccccc1C(=O)OCc1csc(N)n1	12.5 (≈ 48.2 µM)	11	12.5 (≈ 48.2 µM)	16	<90	5 (≈ 19.3 µM)	16	> 100	25 (≈ 96.4 µM)	12.5 (≈ 48.2 µM)	<10	16	11	25 (≈ 96.4 µM)	<10	<10	6.25 (≈ 24.1 µM)	25 (≈ 96.4 µM)	11	> 100	MIC (Staphylococcus aureus [11]): 12.5 µg/mL (≈ 48.2 µM); MIC (Pseudomonas aeruginosa [15]): 6.25 µg/mL (≈ 24.1 µM); MIC (Escherichia coli [21]): 6.25 µg/mL (≈ 24.1 µM); diameter of the inhibition zone (DIZ) (Klebsiella pneumoniae [23]): 11 mm
Nc1nc(COC(=O)c2cccc([N+](=O)[O-])c2Cl)cs1	6.25 (≈ 19.9 µM)	11	25 (≈ 79.7 µM)	11	90	0.625 (≈ 1.99 µM)	<10	1 (≈ 3.19 µM)	12.5 (≈ 39.8 µM)	25 (≈ 79.7 µM)	11	<10	<10	12.5 (≈ 39.8 µM)	11	<10	25 (≈ 79.7 µM)	25 (≈ 79.7 µM)	<10	10 (≈ 31.9 µM)	MIC (Staphylococcus aureus [11]): 12.5 µg/mL (≈ 39.8 µM); MIC (Pseudomonas aeruginosa [15]): 25 µg/mL (≈ 79.7 µM); MIC (Escherichia coli [21]): 12.5 µg/mL (≈ 39.8 µM); diameter of the inhibition zone (DIZ) (Klebsiella pneumoniae [23]): 16 mm
O=C(O)c1cn(C2CC2)c2cc(N3CCNCC3)c(F)cc2c1=O [CIPROFLOXACIN]	6.25 (≈ 18.9 µM)	22	–	30	–	–	–	–	1.56 (≈ 4.71 µM)	–	–	16	–	–	21	–	–	–	–	–	diameter of the inhibition zone (DIZ) (Klebsiella pneumoniae [23]): 23 mm
Nc1nc(COC(=O)c2ccc(Cl)cc2)cs1	6.25 (≈ 23.3 µM)	16	6.25 (≈ 23.3 µM)	16	0	> 100	<10	> 100	6.25 (≈ 23.3 µM)	25 (≈ 93 µM)	<10	16	<10	25 (≈ 93 µM)	16	16	25 (≈ 93 µM)	6.25 (≈ 23.3 µM)	16	> 100	MIC (Staphylococcus aureus [11]): 6.25 µg/mL (≈ 23.3 µM); MIC (Pseudomonas aeruginosa [15]): 6.25 µg/mL (≈ 23.3 µM); MIC (Escherichia coli [21]): 6.25 µg/mL (≈ 23.3 µM); diameter of the inhibition zone (DIZ) (Klebsiella pneumoniae [23]): 16 mm
CO[C@H]1/C=C/O[C@@]2(C)Oc3c(C)c(O)c4c(O)c(c(/C=N/N5CCN(C)CC5)c(O)c4c3C2=O)NC(=O)/C(C)=C\C=C\[C@H](C)[C@H](O)[C@@H](C)[C@@H](O)[C@@H](C)[C@H](OC(C)=O)[C@@H]1C [RIFAMPIN]	–	–	–	–	95	0.5 (≈ 0.608 µM)	–	1.5 (≈ 1.82 µM)	–	–	–	–	–	–	–	–	–	–	–	1.5 (≈ 1.82 µM)	–
NNC(=O)c1ccncc1 [ISONIAZID]	–	–	–	–	95	0.7 (≈ 5.1 µM)	–	50 (≈ 365 µM)	–	–	–	–	–	–	–	–	–	–	–	12.5 (≈ 91.1 µM)	–
Cc1cc(C2CCCCC2)n(O)c(=O)c1.NCCO [CICLOPIROX OLAMINE]	–	–	6.25	–	–	–	20	–	–	6.25	20	–	25	6.25	–	27	6.25	6.25	25	–	–
